In ChEMBL document CHEMBL3244116, “New antiarrhythmic agents. 2. Amide alkyl alpha-amino xylidides” (J Med Chem, 1979):

Key:
Mus musculus [1] = assay: Antiarrhythmic activity in Swiss albino mouse assessed as protection against chloroform-induced fibrillation at 100 mg/kg, sc treated 20 mins before chloroform challenge; type: functional, Heart; conditions: route subcutaneous
Summary of the method: (§1)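 Mice were given test agents subcutaneously, 100 mg/kg in preliminary runs, and were then challenged with chloroform to induce ventricular fibrillation (a modification of Lawson's method). Protection is expressed as the percent of challenged animals that survived the challenge. In the same animals, ataxia, convulsions, loss of righting reflex and death were scored as the percent of treated animals.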

Mus musculus [2] = assay: Toxicity in Swiss albino mouse assessed as ataxia at 100 mg/kg, sc measured up to 20 mins; type: organism-based; set-up: dose 100 mg/kg, route subcutaneous; conditions: in vivo; summary of the method: as §1
Mus musculus [3] = assay: Toxicity in Swiss albino mouse assessed as convulsion at 100 mg/kg, sc measured up to 20 mins; type: organism-based; set-up: dose 100 mg/kg, route subcutaneous; conditions: in vivo; summary of the method: as §1
Mus musculus [4] = assay: Toxicity in Swiss albino mouse assessed as loss of righting reflex at 100 mg/kg, sc measured up to 20 mins; type: organism-based; set-up: dose 100 mg/kg, route subcutaneous; conditions: in vivo; summary of the method: as §1
[5] = Toxicity in Swiss albino mouse assessed as death at 100 mg/kg, sc measured up to 20 mins; type: organism-based; set-up: dose 100 mg/kg, route subcutaneous; conditions: in vivo, read-out: Activity
Summary of the method: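 Mice given 100 mg/kg subcutaneously in preliminary screening, then later challenged with chloroform to induce ventricular fibrillation. CNS signs were recorded in the same animals. Value is the percent of treated animals that died.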

Mus musculus [6] = assay: Antiarrhythmic activity in sc dosed Swiss albino mouse assessed as protection against chloroform-induced ventricular fibrillation; type: functional; conditions: Heart; summary of the method: as §1
Mus musculus [7] = assay: Ratio of lidocaine ED50 to compound ED50 for antiarrhythmic activity sc dosed Swiss albino mouse assessed as protection against chloroform-induced ventricular fibrillation; type: functional, Heart
Summary of the method: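 Each ED50 against chloroform-induced ventricular fibrillation in subcutaneously dosed mice came from at least three doses. Potency was calculated relative to lidocaine on a molar basis.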

Canis familiaris [8] = assay: Antiarrhythmic activity in left anterior descending coronary artery ligated myocardial infarction dog model assessed as clearing value as reduction in ventricular ectopic beats to <= 5% for 5 mins at infusion rate 0.5 mg/kg/min, iv treated until arrhythmia cleared; type: functional, Canis lupus familiaris, Heart; set-up: scale not given: the % may be the effect or the level left
Summary of the method: (§2)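 Test agents were infused intravenously into dogs with coronary artery ligation-induced myocardial infarction and ventricular arrhythmias. In some runs, infusion stopped at clearing or at convulsion. In others, it continued until clearing. Ectopic beats, CNS signs (convulsions, opisthotonus, clonic spasms), respiratory arrest and mean arterial blood pressure were recorded, and doses are given in mmol/kg. Values are means±SD of 5–14 experiments or the mean of 8.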

Canis familiaris [9] = assay: Antiarrhythmic activity in left anterior descending coronary artery ligated myocardial infarction dog model assessed as clearing value as reduction in ventricular ectopic beat rate per min at infusion rate 0.5 mg/kg/min, iv treated until arrhythmia cleared; type: functional, Canis lupus familiaris, Heart; summary of the method: as §2
Canis familiaris [10] = assay: Antiarrhythmic activity in left anterior descending coronary artery ligated myocardial infarction dog model assessed as mean arterial blood pressure at infusion rate 0.5 mg/kg/min, iv; type: functional, Canis lupus familiaris; summary of the method: as §2
Canis familiaris [11] = assay: Antiarrhythmic activity in iv dosed left anterior descending coronary artery ligated myocardial infarction dog model assessed as dose required to reduction in ventricular ectopic beats to <= 5% at infusion rate 0.5 mg/kg/min; type: functional, Canis lupus familiaris, Heart; summary of the method: as §2
Canis familiaris [12] = assay: Toxicity in left anterior descending coronary artery ligated myocardial infarction dog model assessed as dose required to cause convulsion at infusion rate at 0.5 mg/kg/min; type: organism-based, Canis lupus familiaris; conditions: in vivo; summary of the method: as §2
Canis familiaris [13] = assay: Toxicity in left anterior descending coronary artery ligated myocardial infarction dog model assessed as dose required to cause convulsion at infusion rate at 0.66 mg/kg/min; type: organism-based, Canis lupus familiaris; conditions: in vivo; summary of the method: as §2
Canis familiaris [14] = assay: Toxicity in iv dosed left anterior descending coronary artery ligated myocardial infarction dog model assessed as dose required to cause convulsion after infusion off; type: organism-based, Canis lupus familiaris; conditions: in vivo; summary of the method: as §2

SMILES | Activity (Mus musculus [1]) [%] | Activity (Mus musculus [2]) [%] | Activity (Mus musculus [3]) [%] | Activity (Mus musculus [4]) [%] | mortality at 20 min [5] [%] | ED50 (Mus musculus [6]) [µmol/kg] | Ratio ED50 (Mus musculus [7]) | Activity (Canis familiaris [8]) [%] | Activity (Canis familiaris [9]) [bpm] | Activity (Canis familiaris [10]) [mmHg] | Activity (Canis familiaris [11]) [mmol/kg] | Activity (Canis familiaris [12]) [mmol/kg] | Activity (Canis familiaris [13]) [mmol/kg] | Activity (Canis familiaris [14]) [mmol/kg]
CCC(N)C(=O)N(CC)c1c(C)cccc1C.Cl (stereo not drawn) | 100 | 100 | 100 | 0 | 30 | – | – | – | – | – | – | – | – | –
CCN(CC)CC(=O)Nc1c(C)cccc1C [LIDOCAINE] | 100 | 100 | 100 | 100 | 0 | 260 | 1 | 4 | 133 | 101 | 0.21 | 0.27 | – | –
Cc1cccc(C)c1NC(=O)CN [GLYCINEXYLIDIDE] | 10 | 0 | 0 | 0 | 0 | 900 | 0.3 | – | – | – | – | – | – | –
CCCOc1cc(C)c(N(CC)C(=O)CN)c(C)c1.O=C(O)C(=O)O | 100 | 0 | 0 | 0 | 0 | 160 | 1.6 | 1 | 168 | 90 | 0.09 | – | 0.13 | 0.16
CCCOc1cc(C)c(N(C)C(=O)CN)c(C)c1.O=C(O)C(=O)O | 70 | 20 | 0 | 0 | 0 | 340 | 0.8 | – | – | – | – | – | – | –
CCCCOc1cc(C)c(N(C)C(=O)CN)c(C)c1.O=C(O)C(=O)O | 100 | 0 | 0 | 0 | 0 | 270 | 1 | – | – | – | – | – | – | –
Cc1cccc(C)c1NC(=O)C(C)N (stereo not drawn) [TOCAINIDE] | 20 | 10 | 0 | 0 | 0 | 1300 | 0.2 | 2 | 148 | 108 | 0.32 | 0.3 | – | –
